Measurements from ChEMBL document CHEMBL4811241, “Revisiting Pyrazolo[3,4-d]pyrimidine Nucleosides as Anti-Trypanosoma cruzi and Antileishmanial Agents” (J Med Chem, 2021).

Tests used:
Trypanosoma cruzi [1] = assay: Antitrypanosomal activity against nifurtimox-sensitive Trypanosoma cruzi Tulahuen CL2 infected in Swiss mouse peritoneal macrophages assessed as inhibition of parasite growth measured after 7 days in presence of ABC transporter inhibitor, cyclosporine A by spectrophotometric analysis; type: functional, organism-based; conditions: Tulahuen CL2, Peritoneal macrophage, 168 h
Summary of the method: (§1)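 Macrophage-hosted 7-day assay read with CPRG at 540 nm, with compound given together with an ABC transporter inhibitor: cyclosporine A 2 μM, probenecid 700 μM or verapamil 8 μM. IC50 from % reduction versus infected controls.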

[2] = Toxicity in Swiss webster mouse infected with Trypanosoma cruzi Y trypomastigotes assessed as animal survival at 0.25 mg/kg, po bid for 5 days treatment started at 6 days post-infection and measured at 34 days post-infection; type: organism-based; conditions: in vivo, 696 h, time 29 day
Summary of the method: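 Male Swiss Webster mice (18−20 g, 4−5 weeks) were infected i.p. with 10⁴ Y-strain bloodstream trypomastigotes from a donor mouse. Only mice with detectable parasitemia were treated, in groups of six. Oral gavage was given on days 6–10 post-infection, b.i.d. or q.d. as listed, in 10% Tween 80 vehicle, freshly prepared. Infected vehicle controls were included. Mortality was checked daily to 34 dpi as cumulative percentage.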

Trypanosoma cruzi [3] = assay: Antitrypanosomal activity against nifurtimox-sensitive Trypanosoma cruzi Tulahuen CL2 infected in Swiss mouse peritoneal macrophages assessed as inhibition of parasite growth measured after 7 days in presence of ABC transporter inhibitor, verapamil by spectrophotometric analysis; type: functional, organism-based; conditions: Tulahuen CL2, Peritoneal macrophage, 168 h; summary of the method: as §1
[4] = Cytotoxicity against human MRC-5 SV2 cells assessed as reduction in cell growth measured after 3 days by resazurin dye based fluorometric analysis; conditions: time 3 day
UGT [5] = assay: Metabolic stability of the compound in mouse liver microsomes S9 fraction assessed as UGT-mediated metabolism by measuring parent compound remaining at 5 uM measured after 30 mins in presence of UDPGA by UPLC-MS analysis; type: ADME, subcellular; conditions: read-out: Stabilty
Summary of the method: (§2)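 Compound at 5 μM with 0.5 mg/mL male mouse or pooled human liver microsomes; reaction started with 2 mM UDPGA. Sampled at 0, 15, 30 and 60 min and quenched in cold acetonitrile with internal standard. Parent remaining measured by UPLC-MS/MS (MRM) as % of the 0 min value.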

Leishmania infantum = assay: Antileishmanial activity against amastigote form of Leishmania infantum MHOM/MA(BE)/67 infected in Swiss mouse peritoneal macrophages assessed as reduction in parasite growth treated at 2 hrs post-infection and measured after 5 days by Giemsa staining based microscopic analysis; type: functional, organism-based; conditions: MHOM/MA(BE)/67, Peritoneal macrophage
Summary of the method: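 Swiss mouse peritoneal macrophages, harvested after 2-day potato-starch stimulation, infected 48 h after plating; compounds added 2 h post-infection.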

UGT [6] = assay: Metabolic stability of the compound in mouse liver microsomes S9 fraction assessed as UGT-mediated metabolism by measuring parent compound remaining at 5 uM measured after 15 mins in presence of UDPGA by UPLC-MS analysis; type: ADME, subcellular; conditions: read-out: Stabilty; summary of the method: as §2
[7] = Cytotoxicity against Swiss Webster mouse 2D cardiomyocytes assessed as reduction in cell viability measured after 48 hrs by PrestoBlue assay; design: species or system Cardiac Muscle Cell; conditions: read-out: LC50
Summary of the method: (§3)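 Mouse embryo heart cells as monolayer (2D) or 3D aggregates (25 × 10³ cells/well on 1% agarose). Uninfected cultures exposed 48 h to rising concentrations. Morphology checked by light microscopy; viability read by PrestoBlue; CC₅₀ determined.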

UGT [8] = target: T1, UGT (Homo sapiens, UniProt O60656+O75310+O75795+P06133+P0DTE4+P0DTE5+P16662+P19224+P22309+P22310+P35503+P35504+P36537+P54855+Q6UWM9+Q9BY64+Q9HAW7+Q9HAW8+Q9HAW9); assay: Metabolic stability of the compound in human liver microsomes S9 fraction assessed as UGT-mediated metabolism by measuring parent compound remaining at 5 uM measured after 60 mins in presence of UDPGA by UPLC-MS analysis; type: ADME, subcellular; conditions: read-out: Stabilty; summary of the method: as §2
UGT [9] = target: T1, UGT; assay: Metabolic stability of the compound in human liver microsomes S9 fraction assessed as UGT-mediated metabolism by measuring parent compound remaining at 5 uM measured after 30 mins in presence of UDPGA by UPLC-MS analysis; type: ADME, subcellular; conditions: read-out: Stabilty; summary of the method: as §2
[10] = Cytotoxicity against Swiss Webster mouse 3D cardiomyocytes assessed as reduction in cell viability measured after 48 hrs by PrestoBlue assay; type: tissue-based, Cardiac Muscle Cell; summary of the method: as §3
[11] = Selectivity index, ratio of LC50 for cytotoxicity against Swiss Webster mouse 2D cardiomyocytes to IC50 for antitrypanosomal activity against intracellular amastigote form of Trypanosoma cruzi Y infected in Swiss Webster mouse cardiomyocytes; type: toxicity, cell-based; conditions: read-out: Ratio LC50/IC50
Summary of the method: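 Ratio of cardiac-cell CC₅₀ to Y-strain amastigote IC₅₀. Cardiac cultures were infected after 24 h plating for 24 h with bloodstream trypomastigotes (10:1 parasite/host). After washing, cells were treated 48 h at 37 °C with a serial dilution. Cells were then Giemsa-stained, with infection and parasites per cell scored in 200 cells. Two independent experiments were run in duplicate.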

UGT [12] = assay: Metabolic stability of the compound in mouse liver microsomes S9 fraction assessed as UGT-mediated metabolism by measuring parent compound remaining at 5 uM measured after 60 mins in presence of UDPGA by UPLC-MS analysis; type: ADME, subcellular; conditions: read-out: Stabilty; summary of the method: as §2
CYP450 [13] = assay: Metabolic stability of the compound in mouse liver microsomes S9 fraction assessed as CYP450-mediated metabolism by measuring parent compound remaining at 5 uM measured after 60 mins in presence of NADPH by UPLC-MS analysis; type: ADME, subcellular; conditions: read-out: Stabilty
Summary of the method: (§4)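 Compound at 5 μM with 0.5 mg/mL male mouse or pooled human liver microsomes in potassium phosphate buffer; reaction started with 1 mM NADPH. Samples taken at 0, 15, 30 and 60 min and quenched in cold acetonitrile with internal standard. Parent remaining quantified by UPLC-MS/MS in MRM mode and given as % of the 0 min value.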

[14] = Cytotoxicity against Swiss mouse peritoneal macrophages assessed as cell detachment, lysis and granulation measured after 5 days by microscopic analysis; type: cell-based, Peritoneal macrophage; conditions: time 5 day
Summary of the method: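 Scored within the Leishmania macrophage assay over 5 days: detachment, lysis and granulation judged semi-quantitatively by microscopy across at least 500 cells. CC50 derived from % reduction in normal cells versus untreated wells.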

Trypanosoma cruzi [15] = assay: Antitrypanosomal activity against Trypanosoma cruzi Y bloodstream trypomastigotes assessed as inhibition of parasite growth incubated for 24 hrs by light microscopy; type: functional, organism-based
CYP450 [16] = target: CYP450 (Homo sapiens, UniProt P04798+P05177+P05181+P08684+P10632+P10635+P11509+P11712+P13584+P20813+P20815+P20853+P24462+P24903+P33260+P33261+P51589+P78329+P98187+Q02928+Q08477+Q16678+Q16696+Q5TCH4+Q6VVX0+Q7Z449+Q8TAV3+Q96SQ9+Q9HB55); assay: Metabolic stability of the compound in human liver microsomes S9 fraction assessed as CYP450-mediated metabolism by measuring parent compound remaining at 5 uM measured after 15 mins in presence of NADPH by UPLC-MS analysis; type: ADME, subcellular; conditions: read-out: Stabilty; summary of the method: as §4
Trypanosoma cruzi [17] = assay: Antitrypanosomal activity against Trypanosoma cruzi strain Y bloodstream trypomastigotes infected in Swiss Webster mouse assessed as reduction in parasitemia at 25 mg/kg, po bid for 5 days treatment started at 6 days post-infection and measured at 8 days post-infection by light microscopic analysis; type: functional; conditions: 48 h, time 2 day
Summary of the method: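 Male Swiss Webster mice, 18–20 g, six per group; only mice with detectable parasitemia treated. Oral gavage for 5 consecutive days (6–10 dpi); test compound given b.i.d. in 10% Tween 80, benznidazole once daily, formulations freshly prepared. Parasitemia counted by light microscopy in 5 μL blood; mortality checked daily to 34 dpi.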

SMILES: Nc1ncnc2c1c(-c1ccc(Cl)cc1)nn2[C@@H]1O[C@H](CO)[C@@H](O)[C@H]1O
- IC50 (Trypanosoma cruzi [1]): > 64 µM
- Activity [2]: Toxic
- IC50 (Trypanosoma cruzi [3]): > 64 µM
- CC50 at 72 h [4]: > 64 µM
- remaining at 0.5 h, 5 µM (UGT [5]): 115%
- IC50 (Leishmania infantum): > 64 µM
- remaining at 0.25 h, 5 µM (UGT [6]): 103%
- CC50 at 48 h [7]: 500 µM
- remaining at 1 h, 5 µM (UGT [8]): 104%
- remaining at 0.5 h, 5 µM (UGT [9]): 106%
- CC50 at 48 h [10]: 200 µM
- selectivity ratio [11]: > 1900
- remaining at 1 h, 5 µM (UGT [12]): 115%
- remaining at 1 h, 5 µM (CYP450 [13]): 108%
- CC50 at 120 h [14]: > 64 µM
- IC50 (Trypanosoma cruzi [15]): > 81 µM
- remaining at 0.25 h, 5 µM (CYP450 [16]): 102%
- inhibition in vivo at 25 mg/kg (Trypanosoma cruzi [17]): 99%
